Measured values from the array DNA melting data of Ke et al. (doi:10.1101/2024.01.08.574731).

Key:
[1] = folding enthalpy; higher = less favourable; fluorescence melt of hairpins on a sequencing array, two-state fit; conditions: sodium 0.088 M
Summary of the method: (§1)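 Bootstrapped two-state fits yielded melting temperature and folding enthalpy for library hairpins. Cy3 fluorescence, with annealed Cy3 and quencher oligos, was imaged on a sequenced MiSeq flow cell in 50 mM Na-HEPES pH 8.0, 25 mM NaCl in 2.5 °C steps up to 60 °C, and normalised to pre-quench Cy3 and to control constructs. Four replicates were combined by inverse variance, and fitted temperatures were raised by 9.35 °C to match UV melts.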

[2] = melting temperature; fluorescence melt of hairpins on a sequencing array, two-state fit, raised by 9.35 °C to match UV melts; conditions: sodium 0.088 M
Summary of the method: as §1

GGTCTCGAAAGAGGCACC ((((((....)))..)))
folding enthalpy [1]: -14.5 kcal/mol
Tm [2]: 39.1 °C

GCAAGGCGAAAGCGGTGC (((..((....))..)))
folding enthalpy [1]: -21.2 kcal/mol
Tm [2]: 47.1 °C

GCGTTACGAAAGTATCGC (((.(((....))).)))
folding enthalpy [1]: -47.6 kcal/mol
Tm [2]: 55.2 °C

GGCGCCGAAAGGCCTGCC ((((((....)))..)))
folding enthalpy [1]: -16.6 kcal/mol
Tm [2]: 50.8 °C

GATCGCTGTCGCGATC ((((((....))))))
folding enthalpy [1]: -30.2 kcal/mol
Tm [2]: 68.4 °C

GGCCGGCGAAAGCCAGCC (((.(((....))).)))
folding enthalpy [1]: -22.4 kcal/mol
Tm [2]: 68.1 °C

GATCTGTATGCAGATC ((((((....))))))
folding enthalpy [1]: -38.8 kcal/mol
Tm [2]: 54.9 °C

CGCCCCGGAAACGGAGCG (((.(((....))).)))
folding enthalpy [1]: -39.3 kcal/mol
Tm [2]: 56.5 °C

GGCATTGGAAACAGTGCC ((((.((....)).))))
folding enthalpy [1]: -43 kcal/mol
Tm [2]: 52.2 °C

GGAAACGGAAACGTTTCC (((((((....)))))))
folding enthalpy [1]: -45.5 kcal/mol
Tm [2]: 64.8 °C

GAAAGCGAAAGCTGATTC ((((((....)))..)))
folding enthalpy [1]: -19.2 kcal/mol
Tm [2]: 42 °C

GATCTTTTCCAAGATC ((((((....))))))
folding enthalpy [1]: -36.2 kcal/mol
Tm [2]: 42.9 °C

GCAGCGCGAAAGCGGAGC ((..(((....)))..))
folding enthalpy [1]: -17.7 kcal/mol
Tm [2]: 56 °C

GTCGAGAAATCGAC (((((....)))))
folding enthalpy [1]: -26.8 kcal/mol
Tm [2]: 55.5 °C

GCCTTTACGAAAGTAGGC (((..(((....))))))
folding enthalpy [1]: -28.7 kcal/mol
Tm [2]: 43.5 °C

GGCAGGGGAAACCCCGCC (((.(((....))).)))
folding enthalpy [1]: -35.7 kcal/mol
Tm [2]: 57 °C

GCACCGCGAAAGCCGGGC ((.(.((....)).).))
folding enthalpy [1]: -20.6 kcal/mol
Tm [2]: 54.5 °C

GGGTAGGGAAACTTACCC (((((.(....).)))))
folding enthalpy [1]: -29.5 kcal/mol
Tm [2]: 45.8 °C

GATCAGTCTACTGATC ((((((....))))))
folding enthalpy [1]: -49.8 kcal/mol
Tm [2]: 54.2 °C

GATCCTCCCGAGGATC ((((((....))))))
folding enthalpy [1]: -36.9 kcal/mol
Tm [2]: 56.4 °C

GTGAACGAAAGTTAACAC ((((((....)))..)))
folding enthalpy [1]: -19.5 kcal/mol
Tm [2]: 35.5 °C

GTATCCGAAAGGAGTAC ((((((....))).)))
folding enthalpy [1]: -19.1 kcal/mol
Tm [2]: 35.5 °C

GTGTCCCCGAAAGGGCAC (((..(((....))))))
folding enthalpy [1]: -21.4 kcal/mol
Tm [2]: 49.6 °C

GATCTTGGTCAAGATC ((((((....))))))
folding enthalpy [1]: -36.8 kcal/mol
Tm [2]: 48.9 °C

GATCTGTAGCCAGATC ((((((....))))))
folding enthalpy [1]: -34.1 kcal/mol
Tm [2]: 48.6 °C

GCACCCGGAAACGGGTAC (.(((((....))))).)
folding enthalpy [1]: -12.7 kcal/mol
Tm [2]: 45.1 °C

GGCGTTCGAAAGAAGCC (((.(((....))))))
folding enthalpy [1]: -23.2 kcal/mol
Tm [2]: 50.8 °C

GCGAAACTCGC ((((...))))
folding enthalpy [1]: -18.9 kcal/mol
Tm [2]: 47.4 °C

GTGCACGAAAGTGGACAC ((((((....)))..)))
folding enthalpy [1]: -15.2 kcal/mol
Tm [2]: 52.6 °C

GACGGTCCGAAAGGAGTC (((..(((....))))))
folding enthalpy [1]: -14.2 kcal/mol
Tm [2]: 34.2 °C

GTAATTCGAAAGAAGTAC (((.(((....))).)))
folding enthalpy [1]: -25 kcal/mol
Tm [2]: 42.3 °C

GTCGTCGGAAACAACGAC (((((.(....).)))))
folding enthalpy [1]: -38 kcal/mol
Tm [2]: 48.3 °C

GCGACACCGAAAGGTCGC (((..(((....))))))
folding enthalpy [1]: -34.6 kcal/mol
Tm [2]: 61.1 °C

GGCCTTCGAAAGAAGCC (((.(((....))))))
folding enthalpy [1]: -27.6 kcal/mol
Tm [2]: 51.4 °C

GATCGTGGTGACGATC ((((((....))))))
folding enthalpy [1]: -39.1 kcal/mol
Tm [2]: 57.6 °C

GAGGGCGAAAGCCCCTC ((((((....))).)))
folding enthalpy [1]: -9.57 kcal/mol
Tm [2]: 57.1 °C

GCGGTCCTCCGC ((((....))))
folding enthalpy [1]: -28 kcal/mol
Tm [2]: 58.5 °C

GATCCGCAAGCGGATC ((((((....))))))
folding enthalpy [1]: -39 kcal/mol
Tm [2]: 68 °C

GGCGGACGAAAGTCGGCC (((.(((....))).)))
folding enthalpy [1]: -39.2 kcal/mol
Tm [2]: 69.3 °C

TAACGGAAACGTTA (((((....)))))
folding enthalpy [1]: -18.4 kcal/mol
Tm [2]: 41.3 °C

GCGGCAAACCGC ((((....))))
folding enthalpy [1]: -27.8 kcal/mol
Tm [2]: 55.8 °C

GTCAACCGAAAGGTGAC (((.(((....))))))
folding enthalpy [1]: -24.4 kcal/mol
Tm [2]: 55.7 °C

GATCGATCTTTCGATC ((((((....))))))
folding enthalpy [1]: -48.8 kcal/mol
Tm [2]: 53.1 °C

GATCGTACTGACGATC ((((((....))))))
folding enthalpy [1]: -36.2 kcal/mol
Tm [2]: 55.2 °C

GATCGACAGCTCGATC ((((((....))))))
folding enthalpy [1]: -41.2 kcal/mol
Tm [2]: 49.4 °C

CGAGTACGGAAACGTTCG (((..(((....))))))
folding enthalpy [1]: -20.4 kcal/mol
Tm [2]: 36.6 °C

GGGGTTCGAAAGAAGCCC (((.(((....))).)))
folding enthalpy [1]: -41.5 kcal/mol
Tm [2]: 66.3 °C

GCACTTGAAAAAGTGC ((((((....))))))
folding enthalpy [1]: -41.2 kcal/mol
Tm [2]: 61.2 °C

GCTAGTCCGAAAGGAAGC (((..(((....))))))
folding enthalpy [1]: -16.1 kcal/mol
Tm [2]: 30 °C

ATGTTGAAAAACAT (((((....)))))
folding enthalpy [1]: -13 kcal/mol
Tm [2]: 37 °C

ACCTGGAAACAGGT (((((....)))))
folding enthalpy [1]: -18.8 kcal/mol
Tm [2]: 51.1 °C

GCAAGCGAAAGCTAGTGC ((((((....)))..)))
folding enthalpy [1]: -17.8 kcal/mol
Tm [2]: 39.9 °C

GATCGAGCTTCGATC ((((((...))))))
folding enthalpy [1]: -33.8 kcal/mol
Tm [2]: 51.3 °C

GCTGGTCGAAAGACGAGC (((.(((....))).)))
folding enthalpy [1]: -54.3 kcal/mol
Tm [2]: 54.5 °C

GGGGTTTCGAAAGAACCC (((..(((....))))))
folding enthalpy [1]: -32.9 kcal/mol
Tm [2]: 50.8 °C

GGTGCGTCGAAAGACACC (((..(((....))))))
folding enthalpy [1]: -13 kcal/mol
Tm [2]: 37.1 °C

GTTTAGGGAAACCTAGAC ((.((((....)))).))
folding enthalpy [1]: -27.4 kcal/mol
Tm [2]: 33 °C

GCCAAGCGAAAGCGTAGC ((.(.((....)).).))
folding enthalpy [1]: -13.3 kcal/mol
Tm [2]: 47.5 °C

GATCGCACCCGCGATC ((((((....))))))
folding enthalpy [1]: -38.9 kcal/mol
Tm [2]: 67.6 °C

GTAAATCGAAAGATGTAC (((.(((....))).)))
folding enthalpy [1]: -23.1 kcal/mol
Tm [2]: 34.4 °C

GAGCGCGAAAGCGAGCTC ((((((....)))..)))
folding enthalpy [1]: -20.9 kcal/mol
Tm [2]: 58.3 °C

CGAGTGAAAACTCG (((((....)))))
folding enthalpy [1]: -24.6 kcal/mol
Tm [2]: 54.6 °C

GATCAACTGTTTGATC ((((((....))))))
folding enthalpy [1]: -32.3 kcal/mol
Tm [2]: 43.2 °C

GTTATGACGAAAGTCAAC (((..(((....))))))
folding enthalpy [1]: -10.5 kcal/mol
Tm [2]: 26.2 °C

GTGCGCGAAAGCGTACAC ((((((....)))..)))
folding enthalpy [1]: -11.9 kcal/mol
Tm [2]: 60.5 °C

GGCTACGAAAGTAAGGCC ((((((....)))..)))
folding enthalpy [1]: -23.3 kcal/mol
Tm [2]: 48.2 °C

GTCCGTCGAAAGACTGAC (((.(((....))).)))
folding enthalpy [1]: -28.3 kcal/mol
Tm [2]: 47.8 °C

GAACACCGAAAGGTTTTC (((.(((....))).)))
folding enthalpy [1]: -25.1 kcal/mol
Tm [2]: 38 °C

GGATGGCGAAAGCCTCC (((.(((....))))))
folding enthalpy [1]: -18.6 kcal/mol
Tm [2]: 55.6 °C

GCATTAGCGAAAGCTTGC (((..(((....))))))
folding enthalpy [1]: -18.1 kcal/mol
Tm [2]: 40 °C
